Test results: the EternaBench riboswitch data

Test system: MS2 coat protein
Test: apparent Kd, MS2 coat protein; higher = weaker binding; RNA-MaP array; theophylline 2 mM where present
Procedure, shortened: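 Stalled E. coli RNA polymerase transcribed the designs on Illumina sequencing-chip clusters. SNAP-549-labelled MS2 coat protein was titrated from 0.7 or 1.5 nM, doubling to 3 µM, without and then with constant ligand, in 100 mM Tris-HCl pH 7.5, 80 mM KCl, 4 mM MgCl2, BSA, DTT, yeast tRNA and Tween-20. Per-cluster binding curves were fitted to green signal normalised to red-channel RNA signal and control-cluster median Fmax. The apparent Kd is the median of the filtered fits.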

[1] = designed as: ON switch for theophylline, no ligand
[2] = ligand present: theophylline, designed as: ON switch for theophylline
[3] = designed as: OFF switch for theophylline, no ligand
[4] = ligand present: theophylline, designed as: OFF switch for theophylline

| Sequence | apparent Kd [1] [nM] | apparent Kd [2] [nM] | apparent Kd [3] [nM] | apparent Kd [4] [nM] |
| --- | --- | --- | --- | --- |
| AUCGUACCUGAGGAUACCAGCAUGUGAUCAUAACAUGAGGAUCACCCAUGUAAUCAGUGAUGCCCUUGGCAGCUUGGUCGAUACA | 54.2 | 34.9 |  |  |
| AGACAUGAGGAUCACCCAUGUAGUACGGAUACCAGAUCCAGAUGCGUCCCUUGGCAGCUGUAGUACAGCGUUACGUCGCUCAUAG |  |  | 25.2 | 61 |
| CUCGGGUUAUCAGAUACCAGACUAAAAUUUACAUGAGGAUCACCCAUGUAAUGGGUGAUAGUCCCUUGGCAGCUGUUAUGUUUAA |  |  | 62.3 | 119 |
| UUAAGAGGCUAUCCACUUUGAUUUUGUGAUACCAGAAUAAUUUUAUUCCCUUGGCAGCAUGACAUGAGGAUCACCCAUGUGUCUU | 37.4 | 72.4 |  |  |
| ACAUGAGGAUCACCCAUGUCACGGCACGAUACCAGCUGAUCCGGUGGCCCUUGGCAGCGUGACGUUUGGUCCCGCGGAUCACACG | 75.4 | 38.6 |  |  |
| UAAAACAUGAGGAUCACCCAUGUAAUUGAUACCAGAGUGAUGAUCCUCCCUUGGCAGCAAAACGCUGAUUGGAAACAAUCAGCGA | 113 | 251 |  |  |
| UAUAUAUUGAUGGAUACCAGCAGAGAAAACGUUUAUCCUAACAUGAGGAUCACCCAUGUAUGCCCUUGGCAGCUGUUGAUAUAUA |  |  | 22.2 | 32.6 |
| AGACAUGAGGAUCACCCAUGUAGUACGGAUACCAGAUCCAGAUGCAUCCCUUGGCAGCUGUGGUACAGCGUUACAUCGCUCGUAG |  |  | 20 | 20.6 |
| AAAAUAAAUAAAACGCGUAACAUGAAGGAUACCAGCCAGAAAACUGGCCCUUGGCAGCCUCUACAUGAGGAUCACCCAUGUCGCG | 331 | 29.6 |  |  |
| GUUACAUGGCAAGCAUGUAUAUGGAUAGAUACCAGUUGAUAUUAAGACCCUUGGCAGCUGAGUACAUGAGGAUCACCCAUGUAAG |  |  | 42.5 | 90.8 |
| UAUAUAUAUAUUGAUACCAGCAGAGAAAACGUUUAUCCUAACAUGAGGAUCACCCAUGUAUGCCCUUGGCAGCGAUAUAUAUAUA |  |  | 24.5 | 32.5 |
| GCACGACAUGAGGAUCACCCAUGUGCAGAUACCAGUAAUGUAUGUUACCCUUGGCAGCUGAGUAGGUCUGGAGGGCUAUAGGUAA | 13.3 | 17.1 |  |  |
| AUUAAUUGUCGUGAUACCAGACUUACAUGAGGAUCACCCAUGUUACUUAAGAUUUUUGUUGUCCCUUGGCAGCACUUUUUAAUUA |  |  | 24.1 | 18.9 |
| GUCAGUUCUCAUGAUACCAGACCUGCCUCGGACAUGAGGAUCACCCAUGUACCCAAGCGAGUCCCUUGGCAGCAUGUGGCUUAAA | 19.2 | 10.8 |  |  |
| AAUAUAAAAUAAAGAAAAUUUAUAUCUGAUACCAGACUCUCAUGGGUCCCUUGGCAGCAGUAACAUGAGGAUCACCCAUGUAUUA | 114 | 16.5 |  |  |
| AUUAAUAGUUGUGAUACCAGACUUACAUGAGGAUCACCCAUGUUACUUAAGUGUUUUGAUGUCCCUUGGCAGCACUGUUUAGUUA | 25.5 | 13.4 |  |  |
| AGUGUUAUAACUGAUACCAGACUUUUGCUUAUACAUGAGGAUCACCCAUGUAAAAUGGUUGUCCCUUGGCAGCAGAAAAUACACA | 84 | 20.4 |  |  |
| AAACGUUGCUGCGAUACCAGACAUGAGGAUCACCCAUGUACCAAGGUACGAAAAUAACAUGUCCCUUGGCAGCGCAGCAACGAAA |  |  | 13.2 | 336 |
| UGUAUGUGAUCUGAUACCAGUCCAACUGGUAAAACAUGAGGAUCACCCAUGUAAAAUUGGGACCCUUGGCAGCAGAUCGCAUACU | 534 | 28.4 |  |  |
| AUUCCAUAGGUGCAGUUGUUAAAUGGCGAUACCAGCGUGGAAACACGCCCUUGGCAGCGCCAAAACAUGAGGAUCACCCAUGUUA |  |  | 95.8 | 186 |
| GGUCUCUGGAGCGAUACCAGCUUGAGUGUACUGGCCAGGUACAUGAGGAUCACCCAUGUAAGCCCUUGGCAGCGCUGCAGAGACC |  |  | 10.1 | 29.1 |
| AAUGGCGUUGGUGAGGCGGUUAAUGGCGAUACCAGCGUGGAAACACGCCCUUGGCAGCGCCAAAACAUGAGGAUCACCCAUGUUA |  |  | 14.7 | 139 |
| GCACUACAUGAGGAUCACCCAUGUGCAGAUACCAGAGGUGUAUGCCUCCCUUGGCAGCUGCGUCGCUCUGGCAGCUUGUGGGUUG | 100 | 153 |  |  |
| UGUAACAUGAGGAUCACCCAUGUGAGUGAUACCAGACUAGUGUUGGUCCCUUGGCAGCACGCUGGGCGAGUGUGUAGUCUAUGCG | 92.8 | 120 |  |  |
| UGAUCCUAGACUGAUACCAGUCAUGAGUACAUGAGGAUCACCCAUGUCCAGGGACUCAAUGACCCUUGGCAGCAGAACCUAGUUC | 193 | 147 |  |  |
| GGGCCCGGGCGCGAGCCCGGGCCCAUUGAUACCAGUGAAUGUGUACGCCCUUGGCAGCGAAUCCUAACAUGAGGAUCACCCAUGU | 43.3 | 53.8 |  |  |
| UGUAUGUGAUGUGAUACCAGUCCAAUACUGGUAACAUGAGGAUCACCCAUGUAAUGAUGGGACCCUUGGCAGCACAUCGCAUACU | 212 | 111 |  |  |

| Sequence | apparent Kd [1] [nM] | apparent Kd [2] [nM] | apparent Kd [3] [nM] | apparent Kd [4] [nM] |
| --- | --- | --- | --- | --- |
| UACAUGAGGAUCACCCAUGUAAGGUGAGAUACCAGUGAUAUGCUACACCCUUGGCAGCUCACGGCUGACUAUCAGCACACAUGUA | 27 | 16.3 |  |  |
| ACAUGAGGAUCACCCAUGUGAAGGCACGAUACCAGCUGAUCCCGUGGCCCUUGGCAGCGUCCGGUUUGGUCCGGCGGAUGAGACG | 24.1 | 24.9 |  |  |
| UUAUUUAUAAAUGAUACCAGCCGAUUGGCCGCAAAUCCUAACAUGAGGAUCACCCAUGUCGGCCCUUGGCAGCAUUUAUGGGUUU |  |  | 76.7 | 722 |
| AAACAUGACAUGGAUACCAGACACAUGAGGAUCACCCAUGUUGAGGAUCACCCAUGUCCCGUCCCUUGGCAGCCAGCAUGAGGAU |  |  | 9.49 | 10.2 |
| AUACCGAGUGAGUCGUGUUUCUUUUCAGAUACCAGACUUUUCGUUGUCCCUUGGCAGCUGUUUUACAUGAGGAUCACCCAUGUUG |  |  | 18.2 | 25.5 |
| CUCUGAGUCCGCAAGGACUCAGAGGCGGAUACCAGCGAGGUCCAUCGCCCUUGGCAGCCGAACAUGAGGAUCACCCAUGUCGGUA | 10.4 | 14.8 |  |  |
| AGAAUAACACAUGAGGAUCACCCAUGUGAUACCAGCUAGGAAACUAGCCCUUGGCAGCACAUAAUCCUCAUGAGCUGCCAUAAUA |  |  | 12.8 | 21.4 |
| AACAUGAGGAUCACCCAUGUAAAAUGGGAUACCAGAGACGAAAGUCUCCCUUGGCAGCCCACUGCCUCCUUUACGAAAGUAGAGG | 31.6 | 18.2 |  |  |
| AUAACAUGAGGAUCACCCAUGUAGAGUGAUACCAGACUACGUAAUGUCCCUUGGCAGCACAAGUAAAGUUACGAAUAUUGAUAGA | 192 | 51.5 |  |  |
| AUUAAUAGUUGUGAUACCAGACGAACAUGAGGAUCACCCAUGUAACUUUUAGGUGUUGUAGUCCCUUGGCAGCACUAUGUAGUUA | 40 | 33.7 |  |  |
| GAACAUGAGGAUCACCCAUGUUAAACAGAUACCAGUGAUAUAAUACACCCUUGGCAGCUGAAGCUGAAUAAUAAUUCCCUCAAGC | 12 | 14.3 |  |  |
| UGAUCCUACAGAGAUACCAGUGCCGCUAGAUAACUAUGCACAUGAGGAUCACCCAUGUAACACCCUUGGCAGCUCAACUAAAGGG | 92.2 | 115 |  |  |
| AGGAACAUGAGGAUCACCCAUGUAAGCGAUACCAGUGAUAUGUUGCGCCCUUGGCAGCGCAAGUGUGUGUGAAAGAUGUAAGAUU |  |  | 16.5 | 33.4 |
| GCUGUAAGUGCAGAUACCAGCAGGUGAUAUUUCUAAUGACAUGAGGAUCACCCAUGUAACUGCCCUUGGCAGCUGCACUUACAGC | 57.6 | 12.9 |  |  |
| AUCGCACCUGGUGAUACCAGCGUUUGCUCGCGACAUGAGGAUCACCCAUGUGGCCAGUGAUGCCCUUGGCAGCAUGGGCGGUGCA | 282 | 90.2 |  |  |
| UCGUGUAUAUCGGAUACCAGUGAGAACGAUACAUGAGGAUCACCCAUGUGAGUUGAUGUACACCCUUGGCAGCUGUAUAUAUCUA | 25 | 16.3 |  |  |
| AAAACACAUGAGGAUCACCCAUGUCGUGAUACCAGUCAACAUGAGGACCCUUGGCAGCAUAAAAUGGGUAACAUGAGGAUCACCC |  |  | 85.1 | 133 |
| UGGUCACUAGGAGAUACCAGCCGACAUGAGGAUCACCCAUGUAACCGGCGUCCUCCCUUAGGCCCUUGGCAGCUCGUAGUUGCUC |  |  | 12.2 | 156 |
| AUCGUACCUGAUGAUACCAGCAUGUGAUCAUAACAUGAGGAUCACCCAUGUAAUCAGUGAUGCCCUUGGCAGCAUGAUCGGUACA | 57.3 | 26.3 |  |  |
| AAACAUUGCUGCGAUACCAGACAUGAGGAUCACCCAUGUACCAAGAAAACGUACAUAAAUGUCCCUUGGCAGCGCAGCAAUGAAA |  |  | 498 | 1290 |
| GGCACUCUGUAAGAUACCAGACGUCGGUGCUUACAUGAGGAUCACCCAUGUUGCUUUUUAGUCCCUUGGCAGCUUCGGAUAACCA | 121 | 147 |  |  |
| AGCCCUGUACUAGAUACCAGCUACAUGAGGAUCACCCAUGUGCGUCAAGACUGACUGUGUAGCCCUUGGCAGCUGCUCGCAUGUA |  |  | 22.1 | 32.2 |
| GAUGAACUAUUCGAUACCAGACUACAUGAGGAUCACCCAUGUGUGUCAAUUUCUCAGUCAGUCCCUUGGCAGCGAAUAGUUUAUC |  |  | 38.2 | 54.3 |
| AUACCUAAUGUUACAUUUACCUUAUCAGAUACCAGACUUUACGUUGUCCCUUGGCAGCUGUAUCACAUGAGGAUCACCCAUGUUG | 16 | 15.7 |  |  |
| ACGGAGAUUGCUAAAUGUUGGCGAGCGGAUACCAGCCUAUUAUUGGGCCCUUGGCAGCCGACAUGAGGAUCACCCAUGUAAACAA | 79 | 126 |  |  |
| AUAUGAAAGAGUGAUACCAGACUACAUGAGGAUCACCCAUGUGACAUUUAAAUAUCAUUUGUCCCUUGGCAGCACAUUAAGUACA |  |  | 38.8 | 44.9 |
